In publication PMC10500580 (ACS Omega, 2023):

Legend:
Antioxidant = conditions: read-out: IC50 antioxidant activity; DPPH, absorbance at 517 nm
Procedure, shortened: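 Test compound stocks at 22 mg/mL, diluted to working concentrations. DPPH radical was prepared at 4 mg per 100 mL pure methanol. Sample dilution and DPPH solution were mixed 1:2 by volume and left undisturbed overnight. Ascorbic acid in water served as the reference and was treated the same way. Absorbance was read at 517 nm, in triplicate.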

α-amylase = biological target: T1, α-amylase (Homo sapiens, UniProt P04746); test: In vitro antidiabetic; assay type: biochemical
T1 sequence (P04746 16-511): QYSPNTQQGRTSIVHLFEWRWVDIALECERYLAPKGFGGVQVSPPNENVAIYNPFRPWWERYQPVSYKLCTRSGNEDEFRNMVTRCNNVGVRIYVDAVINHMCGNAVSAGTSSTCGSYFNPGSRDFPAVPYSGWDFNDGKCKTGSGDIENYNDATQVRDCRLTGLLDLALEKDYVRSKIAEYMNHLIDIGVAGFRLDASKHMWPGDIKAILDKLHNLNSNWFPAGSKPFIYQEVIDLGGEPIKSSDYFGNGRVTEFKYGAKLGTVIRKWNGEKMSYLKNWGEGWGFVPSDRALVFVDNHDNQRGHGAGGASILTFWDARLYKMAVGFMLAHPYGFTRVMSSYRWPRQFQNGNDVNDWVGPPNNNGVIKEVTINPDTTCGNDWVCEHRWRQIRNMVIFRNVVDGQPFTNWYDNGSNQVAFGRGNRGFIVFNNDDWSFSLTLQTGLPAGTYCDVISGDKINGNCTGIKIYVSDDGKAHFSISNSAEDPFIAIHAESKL

Row | Compound | IC50 (Antioxidant) | IC50 (α-amylase) | inhibition against diabetes (in words) (α-amylase; conclusion, qualitative grade)
1 | C=CCOC(=O)c1ccccc1C(=O)OCC [HR3, 1-allyl 2-ethyl phthalate] | 15.1 µM |  | 
2 | CC(C)CCCCCOC(=O)c1ccccc1C(=O)OCCCCCC(C)C [HR5, bis (6-methylheptyl) phthalate] | 15.6 µM | 11.7 µM | excellent inhibition
